Assay results pooled from the literature.
Compare with care: the assays were run in different laboratories.
DRD5: D(1B) dopamine receptor (DRD5, Homo sapiens, UniProt P21918)
Hypoxanthine-guanine-xanthine phosphoribosyltransferase: Hypoxanthine-guanine-xanthine phosphoribosyltransferase (Plasmodium falciparum, UniProt P20035)
SLC10A2: Ileal sodium/bile acid cotransporter (SLC10A2, Homo sapiens, UniProt Q12908)
HRH3: Histamine H3 receptor (HRH3, Homo sapiens, UniProt Q9Y5N1)
CYP1B1: Cytochrome P450 1B1 (CYP1B1, Homo sapiens, UniProt Q16678)
WDR5: WD repeat-containing protein 5 (WDR5, Homo sapiens, UniProt P61964)
PDEB1: Class 1 phosphodiesterase PDEB1 (PDEB1, Trypanosoma brucei, UniProt Q8WQX9)

CCCCCCCC/C=C\CCCCCCCC(=O)NC(CO)(CO)CO
Ki (DRD5; ligand displacement, radioligand): > 10 µM

CN(C(=O)[C@@H]1Cc2ccccc2CN1C(=O)Cc1ccc(Cl)cc1)c1ccc(N2CCCCC2=O)cc1
Ki (Coagulation factor X (F10, Homo sapiens, UniProt P00742); enzyme activity, inhibitor, absorbance): 0.65 µM

O=C1N[C@@H]([C@@H](CO)NCc2c[nH]c3c(O)ncnc23)CO1
Ki (Hypoxanthine-guanine-xanthine phosphoribosyltransferase; enzyme activity, inhibitor; pH 7.4): > 20 µM

CN1CCN(CC/C=C2/c3ccccc3Sc3ccc(S(=O)(=O)N(C)C)cc32)CC1
Ki (SLC10A2; transporter uptake, inhibitor): 808 µM

CN(C)c1ccc(/C=C/C=C2\CCc3cc(OCCCN4CCCCC4)ccc3C2=O)cc1
Ki (HRH3; ligand displacement, radioligand; cell membranes): 0.094 µM

NS(=O)(=O)c1cc2c(cc1Cl)NCNS2(=O)=O
Ki (SLC10A2; transporter uptake, inhibitor): 2020 µM

C#Cc1ccc2c(=O)cc(-c3ccccc3)oc2c1
Ki (CYP1B1; enzyme activity, inhibitor, fluorescence; 6 min, pH 7.6): 0.42 µM

O=c1c(O)c(NC[C@@H](CO)NCc2c[nH]c3c(O)ncnc23)c1=O
Ki (Hypoxanthine-guanine-xanthine phosphoribosyltransferase; enzyme activity, inhibitor; pH 7.4): > 20 µM

Cc1nc(F)ccc1-c1cc(Cn2ccn(C)c2=N)cc(C(=O)NCc2ccc(Cl)c(Cl)c2)c1
Ki (WDR5; ligand displacement, FP): < 1e-06 µM

CN(C)c1ccc(/C=C2\CCc3cc(OCc4ccc(OCCCN5CCCCC5)cc4)ccc3C2=O)cc1
Ki (HRH3; ligand displacement, radioligand; cell membranes): 0.041 µM

C#Cc1cccc(-c2cc(=O)c3ccccc3o2)c1
Ki (CYP1B1; enzyme activity, inhibitor, fluorescence; 6 min, pH 7.6): 0.16 µM

Cc1nc(F)ccc1-c1cc(C(=O)NCc2ccc(Cl)c(Cl)c2)ccc1Cn1ccn(C)c1=N
Ki (WDR5; ligand displacement, FP): > 5 µM

O=C1c2ccccc2CCCN1CCCCN1CCN(c2ccccn2)CC1
Ki (DRD5; ligand displacement, radioligand): > 10 µM

CC(C(=O)O)c1cccc(C(=O)c2ccccc2)c1 (centres unmarked)
Ki (SLC10A2; transporter uptake, inhibitor): 178 µM

CN1CCN(CCCOc2ccc(Nc3nccc(N4CCN(C)CC4)n3)cc2)CC1
Ki (HRH3; ligand displacement, radioligand; cell membranes): 0.646 µM

O=C(NCc1cc(Cl)cc(Cl)c1)c1cccc(Cn2ccnc2)c1
Ki (WDR5; ligand displacement, TR-FRET): > 0.033 µM

CCCc1ccc(OCCCCCN2CCCCCC2)cc1
Ki (HRH3; ligand displacement, radioligand; cell membranes): 0.0563 µM

CC(=O)S[C@@H]1CC2=CC(=O)CC[C@]2(C)[C@H]2CC[C@@]3(C)[C@@H](CC[C@@]34CCC(=O)O4)[C@H]12
Ki (SLC10A2; transporter uptake, inhibitor): 110 µM

COc1ccc(C2=NN(C(C)C)C(=O)C3CC=CCC23)cc1-c1ccc(C(=O)N2CCC[C@@H]2C(N)=O)cc1 (mixture of isomers)
Ki (PDEB1; enzyme activity, inhibitor): 0.631 µM

O=c1cc([C@@H](CO)NCc2c[nH]c3c(O)ncnc23)o[nH]1
Ki (Hypoxanthine-guanine-xanthine phosphoribosyltransferase; enzyme activity, inhibitor; pH 7.4): > 20 µM

O=C1CCCc2cc(OCCCN3CCCCC3)ccc21
Ki (HRH3; ligand displacement, radioligand; cell membranes): 0.068 µM

CCc1ccc(OCCCCCCN2CCCC(C)C2)cc1 (centres unmarked)
Ki (HRH3; ligand displacement, radioligand; cell membranes): 0.0741 µM

C#Cc1cccc2oc(-c3ccccc3)cc(=O)c12
Ki (CYP1B1; enzyme activity, inhibitor, fluorescence; 6 min, pH 7.6): 0.21 µM

COc1ccccc1N1CCN(CCCCN2CCc3ccccc3C2=O)CC1
Ki (DRD5; ligand displacement, radioligand): 6.86 µM

c1cc2c(cc1OCCCCCN1CCCCCC1)CCC2
Ki (HRH3; ligand displacement, radioligand; cell membranes): 0.0645 µM

COc1cc(CNC(=O)c2cccc(CNC3=NCCN3)c2F)cc(OC)c1
Ki (WDR5; ligand displacement, FP): 1.23 µM

CCc1ccc(CCOc2ccc(CC3SC(=O)NC3=O)cc2)nc1 (centres unmarked)
Ki (SLC10A2; transporter uptake, inhibitor): < 100 µM

CN(C)c1ccc(/C=C/C=C2\CCc3ccc(OCc4ccc(OCCCN5CCCCC5)cc4)cc3C2=O)cc1
Ki (HRH3; ligand displacement, radioligand; cell membranes): 0.087 µM

O=c1c(O)c(NCC[C@@H](CO)NCc2c[nH]c3c(O)ncnc23)c1=O
Ki (Hypoxanthine-guanine-xanthine phosphoribosyltransferase; enzyme activity, inhibitor; pH 7.4): > 20 µM

CCCCN1CCC(COC(=O)c2ccc(N)c(OCF)c2)CC1
Ki (Beta-2 adrenergic receptor (ADRB2, Homo sapiens, UniProt P07550); cell-free assay, radioligand): > 10 µM

O=C1CN(CC[C@@H](CO)NCc2c[nH]c3c(O)ncnc23)S(=O)(=O)N1
Ki (Hypoxanthine-guanine-xanthine phosphoribosyltransferase; enzyme activity, inhibitor; pH 7.4): > 20 µM

COc1ccc(C2=NN(C3CCCCCC3)C(=O)C3CC=CCC23)cc1-c1ccc(C(=O)N2CC[C@@H](O)C2)cc1 (mixture of isomers)
Ki (PDEB1; enzyme activity, inhibitor): 0.251 µM

C[C@H]1[C@H](NC(=O)/C(=N\OC(C)(C)C(=O)O)c2csc(N)n2)C(=O)N1S(=O)(=O)O
Ki (SLC10A2; transporter uptake, inhibitor): 1850 µM

C#Cc1ccc(-c2cc(=O)c3ccccc3o2)cc1
Ki (CYP1B1; enzyme activity, inhibitor, fluorescence; 6 min, pH 7.6): 0.13 µM

CCOC(=O)C1=C(COCCN)NC(C)=C(C(=O)OC)C1c1ccccc1Cl (centres unmarked)
Ki (SLC10A2; transporter uptake, inhibitor): < 100 µM

COc1cc(O)c(CC=C(C)C)c2c1C(=O)CC(c1ccc(O)cc1)O2 (centres unmarked)
Ki (CYP1B1; enzyme activity, inhibitor, fluorescence; 15 min, pH 7.4): 0.54 µM

CNC(=C[N+](=O)[O-])NCCSCc1ccc(CN(C)C)o1
Ki (SLC10A2; transporter uptake, inhibitor): 886 µM

CCCNc1nc2ccccc2n1Cc1ccc(Cl)cc1
Ki (DRD5; cell-free assay, radioligand): 5.66 µM
